Most compounds without a hit are left out; they make up all but 2.6% or so of the library.
Env fusion inh = blocks HIV Env-driven cell-cell fusion; HeLa-JRFL Env/CEM21 cell fusion, luciferase; inhibition, % at 12.3 µM; 360,000 compounds, 1.1% hits;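 active means mean replicate inhibition score of at least 50 and every replicate individually at or above 50; inconclusive means only one of the two criteria met; inactive means mean below 50 and not all replicates reaching 50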;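 further: 0% = plate neutral controls and 100% = maraviroc near 300 nM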
FN deposit inh = fibronectin deposition inhibition; AH1F fibroblasts, Alexa488-fibronectin deposition fluorescence, overnight; inhibition, % at 12.6 µM; 350,000 compounds, 0.086% hits; AID 743247;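 active means mean inhibition across replicates of 30% or more, regardless of how many single replicates reach that level; inconclusive means mean under 30% yet at least half of replicates reach 30%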;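 further: positive control wells lacked labelled fibronectin entirely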
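Material – AH1F fibroblast monolayer, labelled fibronectin deposition · Reagent – labelled fibronectin 24 nM · Timing – 1 h adhesion, overnight exposure · Measured by – fluorescence at 485 nm excitation, 525 nm emission · Read-out – inhibition of fibronectin deposition signal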
S100A4 MyoIIA = inhibitors of human S100A4 binding to myosin IIA peptide. 360,000 compounds, 0.14% hits. inhibition, % at 10.7 µM. P26447. S100A4/TAMRA-MyoIIA peptide fluorescence polarization;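 active means mean inhibition of at least 70% across replicates, with every replicate also reaching that level; inconclusive means mean inhibition reaches 70% but some replicates fall short; inactive means mean inhibition below 70%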
Target sequence (P26447 whole entry, looked up): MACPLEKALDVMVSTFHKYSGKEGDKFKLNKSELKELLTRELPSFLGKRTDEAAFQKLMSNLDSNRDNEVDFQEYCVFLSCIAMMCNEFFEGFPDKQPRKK
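Material: S100A4 monomer protein | Medium: HEPES pH 7.2 with CaCl2, KCl, NaCl, DTT, Triton | Reagent: Labelled myosin peptide probe, 5 nM | Doses: One dose per compound | Times: 5 min incubation before reading | Benchmarks: Neutral control DMSO, positive control TFP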
miR122 inh = inhibitors of miR-122 in Huh7 cells. Huh7 miR-122 Renilla luciferase sensor, 48 h; neutral wells = 0, positive control = 100. activation (reporter increase), % at 12.5 µM. 340,000 compounds, 0.3% hits;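 active means mean replicate activation score at least 90 and every replicate individually at or above 90; inconclusive means only one of the two criteria met; inactive means neither criterion met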;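 further: higher luciferase means less miR-122 activity so hits act as miR-122 inhibitors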
rRNA inh HTS = inhibits bacterial ribosomal RNA function over humanized ribosomes. AID 720706. GFP signal change (wild-type ribosome), % (concentration not given with the values). 350,000 compounds, 1.6% hits. E. coli WT GFP vs humanized-ribosome RFP mutants, fluorescence, 24 h; hits give low values; DMSO median 0, no signal -100;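 active means significant combined selectivity score with lowered wild-type GFP, culture density cut under 30%, mutant RFP and density less affected; inactive means any of these conditions unmet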
Vif imaging = HIV Vif inhibition | HEK293T cells, Vif self-association by quenched fluorescence, imaging, 24 h | inhibition, % at 7.49 µM | 340,000 compounds, 0.35% hits; in the data active means inhibition above about 50%, passing the limit was not always enough; inconclusive means no clear call, values can overlap the other calls; inactive means below about 31%
Starred values were filed as active, the others as inactive; [ ] = another dose, or the depositor's remark.

Results for CN1CCN(CC(=O)NC2CCCCC2)CC1 ?
Env fusion inh: -114; FN deposit inh: -3; miR122 inh: 0; Vif imaging: 92*

What do the screens show for `COc1ccc(-n2nc(C(=O)NCC(=O)Nc3cccc(Cl)c3)c3ccccc3c2=O)cc1OC`?
Env fusion inh: 2; FN deposit inh: 12; S100A4 MyoIIA: 0; miR122 inh: -13; rRNA inh HTS: 10; Vif imaging: 53*

What do the screens show for `CCCNC(=O)N1[C@H](C#N)[C@H](c2ccc(-c3cccc(OC)c3)cc2)[C@@H]1CO`?
Env fusion inh: 58*[16.7 µM]; S100A4 MyoIIA: 2

How did O=C(C[C@@H]1CC[C@H]2[C@@H](COC[C@@H](O)CN2CC2CCCCC2)O1)NCc1ccc(F)cc1 do in these assays?
Env fusion inh: 0[16.7 µM]; FN deposit inh: -5; S100A4 MyoIIA: 116*; miR122 inh: 3[16.7 µM]; rRNA inh HTS: -27

What do the screens show for `C[C@@H]1CN([C@H](C)CO)C(=O)c2cc(Br)cnc2O[C@@H]1CN(C)C(=O)c1ccc(F)cc1`?
Env fusion inh: -16[16.7 µM]; FN deposit inh: -9; S100A4 MyoIIA: 0; miR122 inh: 1[16.7 µM]; rRNA inh HTS: 8

What do the screens show for `O=C1C=C(c2ccc(F)cc2OCc2ccccc2)C[C@@H](c2ccc(Cl)cc2)C1`?
Env fusion inh: 76*; FN deposit inh: -6; S100A4 MyoIIA: -3; miR122 inh: -5; rRNA inh HTS: 2; Vif imaging: 7

How did COc1ccc(CN(C)C[C@@H]2Oc3ccc(NC(=O)Nc4ccc(C(F)(F)F)cc4)cc3C(=O)N([C@@H](C)CO)C[C@H]2C)cc1 do in these assays?
Env fusion inh: 0[16.7 µM]; FN deposit inh: -11; S100A4 MyoIIA: 5; miR122 inh: -9[16.7 µM]; rRNA inh HTS: -25

How did COC(=O)[C@]12C[C@H](CC(=O)NCc3cccc(C(F)(F)F)c3)C(=O)N(CCC3=CCCCC3)C1=C[C@H](C(C)(C)C)O[C@@H]2C do in these assays?
Env fusion inh: 101*; FN deposit inh: 1; S100A4 MyoIIA: 1; rRNA inh HTS: 12

Results for c1ccc(CSc2nnc(Cc3ccccc3)o2)cc1 ?
Env fusion inh: -1; S100A4 MyoIIA: 27; rRNA inh HTS: -31*; Vif imaging: 1

Results for COc1ccc(-c2ccc3c(c2)[C@@H]2[C@@H](CCN2C(=O)NC2CCCC2)[C@H](CO)N3C)cc1 ?
Env fusion inh: 59*[16.7 µM]; FN deposit inh: 0; S100A4 MyoIIA: 82*; rRNA inh HTS: -13

What do the screens show for `CCCN1[C@@H]2c3ccc(C4=CCCC4)c(=O)n3C[C@H]1[C@H](CO)[C@H]2C(=O)NCCOC`?
S100A4 MyoIIA: 4; miR122 inh: 8[16.7 µM]; rRNA inh HTS: 2

How did C[C@@H]1CN([C@H](C)CO)C(=O)c2cc(NC(=O)Nc3ccc4c(c3)OCO4)ccc2O[C@@H](C)CCCCO[C@@H]1CN(C)Cc1ccc(C(F)(F)F)cc1 do in these assays?
Env fusion inh: inconclusive; S100A4 MyoIIA: -2; miR122 inh: 9[16.7 µM]; rRNA inh HTS: 2

What do the screens show for `Cc1ccc(S(=O)(=O)N(C)C[C@H]2Oc3ccc(NC(=O)Cn4cnnn4)cc3CC(=O)N([C@H](C)CO)C[C@@H]2C)cc1`?
Env fusion inh: 1[16.7 µM]; S100A4 MyoIIA: -9; miR122 inh: -14[16.7 µM]; rRNA inh HTS: 0

How did COC(=O)[C@H]1[C@H](CO)[C@H]2Cn3c(ccc(-c4cccc(F)c4)c3=O)[C@H]2N1Cc1ccccn1 do in these assays?
S100A4 MyoIIA: -8; miR122 inh: 4[16.7 µM]; rRNA inh HTS: 0

What do the screens show for `O=C(NCc1ccccc1)c1nc2ccccc2s1`?
Env fusion inh: -3; FN deposit inh: 0; S100A4 MyoIIA: 2; miR122 inh: 0; rRNA inh HTS: -30*; Vif imaging: 0

What do the screens show for `CCOc1ccc(N2C(=O)/C(=C/c3cccs3)N(CC(=O)OC)C2=S)cc1`?
Env fusion inh: -12; miR122 inh: 1; Vif imaging: 97*

Results for C[C@@H]1CN([C@H](C)CO)C(=O)Cc2cc(NC(=O)Nc3ccc4c(c3)OCO4)ccc2O[C@H]1CN(C)Cc1ccc2c(c1)OCO2 ?
Env fusion inh: 3[16.7 µM]; S100A4 MyoIIA: 2; miR122 inh: -8[16.7 µM]; rRNA inh HTS: 2

How did CCOC(=O)c1cc(-c2ccc3c(c2)OCCO3)n[nH]1 do in these assays?
Env fusion inh: -70; FN deposit inh: -13; S100A4 MyoIIA: -4; rRNA inh HTS: -32*; Vif imaging: -3

What do the screens show for `O=C(COC(=O)c1ccccc1)NCCC1=CCCCC1`?
Env fusion inh: 4; S100A4 MyoIIA: -10; rRNA inh HTS: -28*; Vif imaging: -1

Results for CC=Cc1ccc2n(c1=O)C[C@H]1N[C@@H]2[C@@H](C(=O)NCCc2ccccc2)[C@@H]1CO (mixture of isomers) ?
S100A4 MyoIIA: -4; rRNA inh HTS: 0

What do the screens show for `CCCNC(=O)N1[C@@H](CO)[C@@H](c2ccccc2)C12CN(C(=O)CC1CC1)C2`?
S100A4 MyoIIA: -19; rRNA inh HTS: 2

What do the screens show for `CCOc1ccc(N/C(SCc2cccc([N+](=O)[O-])c2)=C(/C#N)C(N)=O)cc1`?
Env fusion inh: 15; FN deposit inh: -5; S100A4 MyoIIA: -7; rRNA inh HTS: -2; Vif imaging: -1

What do the screens show for `CN(CC(=O)Nc1ccc(Cl)c(C(F)(F)F)c1)C(=O)c1cccs1`?
Env fusion inh: 2; S100A4 MyoIIA: -4; miR122 inh: -2; rRNA inh HTS: -6; Vif imaging: -3

Results for C[C@H](CO)N1C[C@H](C)[C@H](CN(C)Cc2ccc(C(=O)Nc3ccccc3N)cc2)Oc2ccc(NS(=O)(=O)c3ccccc3)cc2CC1=O ?
Env fusion inh: -41[16.7 µM]; S100A4 MyoIIA: 64; miR122 inh: 145*[16.7 µM]; rRNA inh HTS: -3

Results for Cc1nc(NCC2CCCO2)c2nnn(Cc3ccccc3Cl)c2n1 (stereo unspecified) ?
S100A4 MyoIIA: -3; miR122 inh: 0; rRNA inh HTS: 13; Vif imaging: 1

How did CCN(CC)c1ccc(N)cc1S(=O)(=O)Nc1ccc(OC)cc1 do in these assays?
Env fusion inh: 8; FN deposit inh: -7; S100A4 MyoIIA: -2; miR122 inh: 107*; rRNA inh HTS: -1; Vif imaging: -4

Results for O=C(Cc1ccncc1)NCC[C@@H]1CC[C@H](NC(=O)C2CC2)[C@@H](CO)O1 ?
Env fusion inh: 20[16.7 µM]; FN deposit inh: -3; S100A4 MyoIIA: -14; rRNA inh HTS: 2

How did COc1ccc(-c2oc3c(c2C(=O)OCCO)C(OCCO)CCC3)cc1 (stereo unspecified) do in these assays?
Env fusion inh: 11; S100A4 MyoIIA: -1; rRNA inh HTS: 9

What do the screens show for `C[C@H]1CN([C@@H](C)CO)S(=O)(=O)c2ccc(C3=CCCCC3)cc2O[C@@H]1CN(C)C(=O)c1ccc(F)cc1`?
Env fusion inh: -29[16.7 µM]; S100A4 MyoIIA: 15; miR122 inh: 17[16.7 µM]; rRNA inh HTS: -9
